From article PMC6957770 (Biochemical Journal, 2020)
Where “and” joins values, the source holds several entries; their conditions need not be identical. Identical values can stand only once. Entries after “also recorded” stand apart in the source; their conditions may differ. Like-named read-outs stand apart in the source and are kept apart here.

Assays:
[1] = target: T1, Full-length PilB (CtPilB) (Chloracidobacterium thermophilum, UniProt G2LDI3); experiment: ITC ligand binding to full-length PilB with or without effector; details: for N, number of ligand binding sites per protein: per PilB hexamer
T1 sequence (G2LDI3 1-614): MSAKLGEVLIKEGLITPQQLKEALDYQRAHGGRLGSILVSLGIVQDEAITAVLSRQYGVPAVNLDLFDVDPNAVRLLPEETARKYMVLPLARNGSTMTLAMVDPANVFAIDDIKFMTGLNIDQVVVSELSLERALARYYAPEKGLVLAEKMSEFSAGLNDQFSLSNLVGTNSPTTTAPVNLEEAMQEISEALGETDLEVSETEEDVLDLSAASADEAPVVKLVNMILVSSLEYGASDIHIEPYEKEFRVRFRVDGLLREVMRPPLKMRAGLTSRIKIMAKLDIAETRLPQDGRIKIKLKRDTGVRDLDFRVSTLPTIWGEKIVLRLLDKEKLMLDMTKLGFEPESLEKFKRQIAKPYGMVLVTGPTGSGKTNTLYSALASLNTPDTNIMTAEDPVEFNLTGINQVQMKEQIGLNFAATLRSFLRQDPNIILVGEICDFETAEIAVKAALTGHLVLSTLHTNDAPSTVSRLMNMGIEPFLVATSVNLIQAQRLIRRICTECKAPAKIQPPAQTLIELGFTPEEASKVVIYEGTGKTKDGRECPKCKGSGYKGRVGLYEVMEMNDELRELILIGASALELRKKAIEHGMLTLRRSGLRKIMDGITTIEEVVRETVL
Summary of the method: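 ITC at 25 °C using full-length hexameric PilB (expressed in E. coli XL1-Blue; Ni-NTA/SEC) dialysed into activity buffer. cdG runs: 5.3 μM protein, 0.5 mM cdG, one 0.4 μl then 29 × 1 μl injections, 150 s apart. ATPγS/ADP runs: 15 μM protein, 1 mM titrant, one 0.4 μl then 39 × 1 μl injections, 120 s apart. Optional effector pre-incubation: 15 min on ice (cdG 100 μM; ATPγS/ADP 50 μM). Buffer-only heats subtracted; single-site fit.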

PilBN = target: T2, PilBN (Chloracidobacterium thermophilum, UniProt G2LDI3); experiment: ITC ligand binding to PilBN; details: for binding detected by ITC: 30 μM PilBN, Supplementary Figure S4A,B
T2 sequence (G2LDI3 1-146): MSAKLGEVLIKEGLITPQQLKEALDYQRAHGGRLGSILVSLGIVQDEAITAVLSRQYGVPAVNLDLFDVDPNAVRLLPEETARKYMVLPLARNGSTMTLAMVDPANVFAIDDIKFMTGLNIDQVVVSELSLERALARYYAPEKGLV
Summary of the method: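 ITC at 25 °C, 300 rpm stirring. His-tagged PilBN (expressed in E. coli BL21(DE3)) was purified by Ni-NTA and size exclusion, dialysed into activity buffer, and set at 30 μM final in the cell. Syringe held 0.5 mM cdG, given as one 0.4 μl and 29 × 1 μl injections 150 s apart. Buffer-only heats were subtracted. Fit used a single-set-of-identical-sites model; ≥3 independent runs.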

PilBΔN = target: T3, PilBΔN (Chloracidobacterium thermophilum, UniProt G2LDI3); experiment: ITC ligand binding to PilBΔN; details: for ΔG / ΔH / N, number of ligand binding sites per protein: ITC; for ΔG / ΔH: 25 °C; for N, number of ligand binding sites per protein: per PilBΔN hexamer
T3 sequence (G2LDI3 140-614): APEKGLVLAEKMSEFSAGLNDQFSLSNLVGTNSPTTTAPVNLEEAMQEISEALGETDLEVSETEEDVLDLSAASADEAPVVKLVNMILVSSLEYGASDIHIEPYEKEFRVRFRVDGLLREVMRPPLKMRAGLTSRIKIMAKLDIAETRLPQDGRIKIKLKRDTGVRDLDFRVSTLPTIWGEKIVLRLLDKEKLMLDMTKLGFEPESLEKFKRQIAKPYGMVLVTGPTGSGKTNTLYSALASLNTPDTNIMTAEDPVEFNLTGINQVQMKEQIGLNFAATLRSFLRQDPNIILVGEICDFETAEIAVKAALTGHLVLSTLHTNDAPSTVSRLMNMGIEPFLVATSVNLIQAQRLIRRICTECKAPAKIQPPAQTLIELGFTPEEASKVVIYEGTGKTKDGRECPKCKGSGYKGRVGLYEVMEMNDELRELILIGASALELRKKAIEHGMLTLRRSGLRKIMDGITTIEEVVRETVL

[2] = tested on: full-length CtPilB ATPase; experiment: Malachite green-based ATPase assay of full-length CtPilB in the presence of cdG; format: biochemical, Chloracidobacterium thermophilum
Summary of the method: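 Full-length PilB (75 nM) ATPase was read by malachite green phosphate endpoint after 15 min at 54 °C in activity buffer, with cdG at 0, 2 or 200 μM. Kinetic runs used 0.5 and 1.0 mM ATP with or without cdG. No-protein ATP blanks served as controls.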

VcMshE = details: in vitro; cited from earlier work
[3] = target: PilBΔN (truncated CtPilB without the first 139 residues) (Chloracidobacterium thermophilum); experiment: SEC

Row | Compound | ΔG ([1]; ITC, 25 °C, no effector) [kcal/mol] | ΔH ([1]; ITC, 25 °C, no effector) | N, number of ligand binding sites per protein ([1]; ITC, no effector) | ΔG ([1]; effector cdG 100 μM) [kcal/mol] | ΔH ([1]; effector cdG 100 μM) | N, number of ligand binding sites per protein ([1]; effector cdG 100 μM) | binding detected by ITC (PilBN) | ΔG (PilBΔN; no effector) [kcal/mol] | ΔH (PilBΔN; no effector) | N, number of ligand binding sites per protein (PilBΔN; no effector) | other results
1 | Nc1ncnc2c1ncn2[C@@H]1O[C@H](COP(=O)(O)OP(=O)(O)O)[C@@H](O)[C@H]1O [ADP] | -7.3 | -15.4 kcal/mol and -15.4 ± 1.0 kcal/mol | 2.20±0.02 | -6.9 | -46.2 kcal/mol and -46.2 ± 1.6 kcal/mol | 1.79±0.06 | no detectable binding; also recorded: without detectable binding | -7.0 | -16.2 kcal/mol and -16.2 ± 0.4 kcal/mol | 2.20±0.03 | Kd ([1]; read-out: apparent dissociation constant KD, ITC, 25 °C, no effector, 15 μM PilB): 4.3 ± 1 µM
2 | Nc1ncnc2c1ncn2[C@@H]1O[C@H](COP(=O)(O)OP(=O)(O)OP(=O)(O)O)[C@@H](O)[C@H]1O [ATP] | – | – | – | – | – | – | – | – | – | – | N, stoichiometry per PilB hexamer ([1]; ITC with ATP, hydrolysis interferes): 2
3 | Nc1ncnc2c1ncn2[C@@H]1O[C@H](CO[P@](=O)(O)O[P@](=O)(O)O[P@@](=O)(O)S)[C@@H](O)[C@H]1O [ATPγS] | -7.4 | -10.3 ± 0.3 kcal/mol | 2.8 and 2.8±0.06 | -7.4 | -10.3 ± 0.3 kcal/mol | 2.91±0.04 | no detectable binding; also recorded: without detectable binding | -7.2 | -11.5 kcal/mol and -11.5 ± 0.6 kcal/mol | 2.42±0.07 | Kd ([1]; apparent dissociation constant KD, ITC, 25 °C, no effector, 15 μM PilB): 3.8 ± 0.5 µM; Kd (PilBΔN): 5.2 ± 0.7 µM; KD for PilBΔN higher than KD for full-length PilB (PilBΔN; PilBΔN versus full-length PilB, no effector): ~40%
4 | Nc1nc2c(ncn2[C@@H]2O[C@@H]3COP(=O)(O)O[C@H]4[C@@H](O)[C@H](n5cnc6c(=O)[nH]c(N)nc65)O[C@@H]4COP(=O)(O)O[C@H]3[C@H]2O)c(=O)[nH]1 [cdG, cyclic-di-GMP] | – | -14.5 kcal/mol and -14.5 ± 0.13 kcal/mol | 5.83±0.01 | – | – | – | – | – | – | – | Kd ([1]; apparent dissociation constant KD, ITC, 25 °C, no effector, 5.3 μM PilB): 0.053 ± 0.01 µM; ΔG ([1]; effector ADP 50 μM): -10.6 kcal/mol; ΔH ([1]; effector ADP 50 μM): -12.0 ± 0.09 kcal/mol; N, number of ligand binding sites per protein ([1]; effector ADP 50 μM): 5.94±0.09; ΔH ([1]; effector ATPγS 50 μM): -14.0 ± 0.3 kcal/mol; N, number of ligand binding sites per protein ([1]; effector ATPγS 50 μM): 6.33±0.08; effect on ATPase activity, kinetic assay ([2]; cdG 0, 2 or 200 μM, ATP 0.5 and 1.0 mM, Supplementary Figure S5): not statistically significant; also recorded: did not affect; effect on ATPase activity, endpoint assay ([2]; cdG at 0, 2 and 200 μM, data not shown): no difference; Kd (PilBN): 0.107 ± 0.014 µM; ΔG (PilBN; ITC, 25 °C, no effector): -9.5 kcal/mol; ΔH (PilBN; ITC, 25 °C, no effector): -7.4 ± 0.5 kcal/mol; −TΔS (PilBN; ITC, 25 °C, no effector): -2.1 kcal/mol; N, number of ligand binding sites per protein (PilBN; ITC, no effector, PilBN monomer): 1.09±0.03; binding detected by ITC (PilBΔN; 5.3 μM PilBΔN, Supplementary Figure S4C): Nor was there any detectable binding; effect of cdG on ATPase activity (VcMshE): only to a very limited extent
5 | PilBΔN (truncated CtPilB without the first 139 residues) (from UniProt A0ABV9NNI3 140-574) (domain or fragment) | – | – | – | – | – | – | – | – | – | – | stoichiometry N [3]: 6
